Assay results reported in ChEMBL document CHEMBL1154252, “Nitric oxide scavenging lignans from Vitex negundo seeds” (J Nat Prod, 2009).

Experiments:
[1] = test system: RAW264.7; assay: Antiinflammatory activity against mouse RAW264.7 cells assessed as inhibition of LPS-induced nitric oxide production after 24 hrs by Griess reagent method; type: functional, cell-based; details: RAW264.7, 24 h
Method in brief: (§1)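 RAW 264.7 macrophages seeded at 10^5 cells/well, co-incubated with compound and LPS (1 µg/mL) for 24 h. Nitrite in supernatant measured by Griess reagent: supernatant mixed in turn with 1% sulfanilamide and 0.1% naphthylethylenediamine in 2.5% phosphoric acid, absorbance read at 548 nm. n = 4, mean ± SD; L-nitroarginine as positive control, LPS alone as negative control.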

[2] = test system: RAW264.7; assay: Antiinflammatory activity against mouse RAW264.7 cells assessed as inhibition of LPS-induced nitric oxide production at 1 uM after 24 hrs by Griess reagent method; type: functional; details: RAW264.7, 24 h; method in brief: as §1
[3] = test system: RAW264.7; assay: Cytotoxicity against LPS-stimulated mouse RAW264.7 cells up to 1 uM after 24 hrs by MTT assay; type: cell-based; details: raw264.7, 24 h
Method in brief: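 After supernatant removal for Griess assay, LPS-treated RAW 264.7 cells given fresh medium with 2 mg/mL MTT. Incubated 3 h at 37 °C, 5% CO2. Formazan dissolved in DMSO and absorbance measured at 570 nm.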

| SMILES | IC50 [1] | inhibition at 1 µM [2] | Activity [3] |
| --- | --- | --- | --- |
| COc1cc([C@H]2c3cc(O)c(OC)cc3C=C(C=O)[C@@H]2CO)ccc1O | 3540 nM | 34.4% | Non-toxic |
| N=C(NCCC[C@H](N)C(=O)O)N[N+](=O)[O-] [NITROARGININE] | 43600 nM | 2.53% | – |
| COc1cc(-c2c3c(cc4cc(OC)c(O)cc24)C(=O)NC3)ccc1O [VITEDOAMINE A] | 1530 nM | 43.3% | Non-toxic |
| COc1cc(-c2c3c(cc4cc(OC)c(O)cc24)CNC3=O)ccc1O [VITEDOAMINE B] | 870 nM | 56.2% | Non-toxic |
| COc1cc([C@H]2c3cc(O)c(O)cc3C=C(C=O)[C@@H]2CO)ccc1O [VITEXDOIN A] | 380 nM | 67% | Non-toxic |
| COc1cc(-c2cc(C=O)cc3ccc(O)c(OC)c23)ccc1O [VITEXDOIN B] | 200 nM | 80.8% | Non-toxic |
| COc1cc(-c2c(C=O)ccc3cc(OC)c(O)cc23)ccc1O [VITEXDOIN C] | 570 nM | 61.7% | Non-toxic |
| COc1cc(-c2c(C=O)c(O)cc3cc(OC)c(O)cc23)ccc1O [VITEXDOIN D] | 130 nM | 91.1% | Non-toxic |
| COc1cc(-c2cc(C=O)c(O)c3cc(OC)c(O)cc23)ccc1O [VITEXDOIN E] | 150 nM | 84.2% | Non-toxic |
| COc1cc(-c2cc(C=O)cc3cc(OC)c(O)cc23)ccc1O [VITROFOLAL E] | 500 nM | 63.2% | – |
| COc1cc(-c2c(O)c(C=O)cc3cc(OC)c(O)cc23)ccc1O [VITROFOLAL F] | 110 nM | 95.8% | Non-toxic |
